Assay results as given in ChEMBL document CHEMBL4689842, “EUbOPEN Chemogenomics Library wave 1” (2021).

System: U2OS
Experiment: Multiplex assay against U2OS
Format: toxicity, cell-based
Conditions: human
Procedure, shortened: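 On a CQ1 microscope at 37°C and 5% CO2, live cells were imaged after compound addition. They had been stained at seeding with Hoechst33342, BioTracker Green Microtubule Cytoskeleton Dye, MitoTracker Red and Annexin V Alexa Fluor 680. CellPathfinder machine-learning gating assigned cells to Hoechst high-intensity objects or normal cells, normal cells to healthy, pyknosed or fragmented nuclei, and pyknosed cells to mitotic or apoptotic. Tubulin, mitochondrial-mass and membrane-permeability phenotypes are per cents of healthy-nucleus cells.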

[1] = 12 h, 1 µM, compound concentration 1 uM, replicate 1
[2] = 12 h, 1 µM, compound concentration 1 uM, replicate 2
[3] = 12 h, 10 µM, compound concentration 10 uM, replicate 1
[4] = 12 h, 10 µM, compound concentration 10 uM, replicate 2
[5] = 24 h, 1 µM, compound concentration 1 uM, replicate 1
[6] = 24 h, 1 µM, compound concentration 1 uM, replicate 2
[7] = 24 h, 10 µM, compound concentration 10 uM, replicate 1
[8] = 24 h, 10 µM, compound concentration 10 uM, replicate 2
[9] = 48 h, 1 µM, compound concentration 1 uM, replicate 1
[10] = 48 h, 1 µM, compound concentration 1 uM, replicate 2
[11] = 48 h, 10 µM, compound concentration 10 uM, replicate 1
[12] = 48 h, 10 µM, compound concentration 10 uM, replicate 2

Structure (SMILES): Cc1cc(C)cc(-c2cnc3cc(Cl)c(-c4cccc(O)c4)cc3c2OCCCN)c1
- Population Apoptotic (%) [1]: 36%
- Population Fragmented Nuclei (%) [1]: 11%
- Population Healthy Nuclei (%) [1]: 75%
- Population Hoechst High Intensity Objects (%) [1]: 6%
- Population Membrane Permeable-Phenotype (%) [1]: 5%
- Population Mitochondria Different-Phenotype (%) [1]: 76%
- Population Mitotic Cells (%) [1]: 64%
- Population Normal (%) [1]: 93%
- Population Pyknosed Nuclei (%) [1]: 12%
- Population Tubulin-Different-Phenotype (%) [1]: 88%
- Total Cell Count [1]: 132
- Population Apoptotic (%) [2]: 44%
- Population Healthy Nuclei (%) [2]: 72%
- Population Hoechst High Intensity Objects (%) [2]: 10%
- Population Membrane Permeable-Phenotype (%) [2]: 2%
- Population Mitochondria Different-Phenotype (%) [2]: 82%
- Population Mitotic Cells (%) [2]: 55%
- Population Normal (%) [2]: 90%
- Population Pyknosed Nuclei (%) [2]: 16%
- Population Tubulin-Different-Phenotype (%) [2]: 56%
- Total Cell Count [2]: 68
- Population Apoptotic (%) [3]: 90%
- Population Fragmented Nuclei (%) [3]: 33%
- Population Healthy Nuclei (%) [3]: 1%
- Population Hoechst High Intensity Objects (%) [3]: 14%
- Population Membrane Permeable-Phenotype (%) [3]: 50%
- Population Mitochondria Different-Phenotype (%) [3]: 50%
- Population Mitotic Cells (%) [3]: 9%
- Population Normal (%) [3]: 85%
- Population Pyknosed Nuclei (%) [3]: 64%
- Population Tubulin-Different-Phenotype (%) [3]: 50%
- Total Cell Count [3]: 207
- Population Apoptotic (%) [4]: 70%
- Population Fragmented Nuclei (%) [4]: 16%
- Population Healthy Nuclei (%) [4]: 32%
- Population Hoechst High Intensity Objects (%) [4]: 8%
- Population Membrane Permeable-Phenotype (%) [4]: 90%
- Population Mitochondria Different-Phenotype (%) [4]: 95%
- Population Mitotic Cells (%) [4]: 29%
- Population Normal (%) [4]: 91%
- Population Pyknosed Nuclei (%) [4]: 50%
- Population Tubulin-Different-Phenotype (%) [4]: 100%
- Total Cell Count [4]: 60
- Population Apoptotic (%) [5]: 35%
- Population Fragmented Nuclei (%) [5]: 7%
- Population Healthy Nuclei (%) [5]: 77%
- Population Hoechst High Intensity Objects (%) [5]: 5%
- Population Membrane Permeable-Phenotype (%) [5]: 6%
- Population Mitochondria Different-Phenotype (%) [5]: 75%
- Population Mitotic Cells (%) [5]: 64%
- Population Normal (%) [5]: 94%
- Population Pyknosed Nuclei (%) [5]: 14%
- Population Tubulin-Different-Phenotype (%) [5]: 68%
- Total Cell Count [5]: 131
- Population Apoptotic (%) [6]: 62%
- Population Fragmented Nuclei (%) [6]: 11%
- Population Healthy Nuclei (%) [6]: 75%
- Population Hoechst High Intensity Objects (%) [6]: 3%
- Population Membrane Permeable-Phenotype (%) [6]: 2%
- Population Mitochondria Different-Phenotype (%) [6]: 78%
- Population Mitotic Cells (%) [6]: 37%
- Population Normal (%) [6]: 96%
- Population Pyknosed Nuclei (%) [6]: 13%
- Population Tubulin-Different-Phenotype (%) [6]: 28%
- Total Cell Count [6]: 66
- Population Apoptotic (%) [7]: 86%
- Population Fragmented Nuclei (%) [7]: 33%
- Population Healthy Nuclei (%) [7]: 2%
- Population Hoechst High Intensity Objects (%) [7]: 15%
- Population Membrane Permeable-Phenotype (%) [7]: 66%
- Population Mitochondria Different-Phenotype (%) [7]: 66%
- Population Mitotic Cells (%) [7]: 13%
- Population Normal (%) [7]: 84%
- Population Pyknosed Nuclei (%) [7]: 63%
- Population Tubulin-Different-Phenotype (%) [7]: 66%
- Total Cell Count [7]: 200
- Population Apoptotic (%) [8]: 93%
- Population Fragmented Nuclei (%) [8]: 24%
- Population Healthy Nuclei (%) [8]: 3%
- Population Hoechst High Intensity Objects (%) [8]: 7%
- Population Membrane Permeable-Phenotype (%) [8]: 50%
- Population Mitochondria Different-Phenotype (%) [8]: 50%
- Population Mitotic Cells (%) [8]: 6%
- Population Normal (%) [8]: 92%
- Population Pyknosed Nuclei (%) [8]: 72%
- Population Tubulin-Different-Phenotype (%) [8]: 50%
- Total Cell Count [8]: 63
- Population Apoptotic (%) [9]: 48%
- Population Fragmented Nuclei (%) [9]: 8%
- Population Healthy Nuclei (%) [9]: 75%
- Population Hoechst High Intensity Objects (%) [9]: 1%
- Population Membrane Permeable-Phenotype (%) [9]: 3%
- Population Mitochondria Different-Phenotype (%) [9]: 47%
- Population Mitotic Cells (%) [9]: 51%
- Population Normal (%) [9]: 98%
- Population Pyknosed Nuclei (%) [9]: 15%
- Population Tubulin-Different-Phenotype (%) [9]: 32%
- Total Cell Count [9]: 127
- Population Apoptotic (%) [10]: 54%
- Population Fragmented Nuclei (%) [10]: 11%
- Population Healthy Nuclei (%) [10]: 73%
- Population Hoechst High Intensity Objects (%) [10]: 5%
- Population Membrane Permeable-Phenotype (%) [10]: 5%
- Population Mitochondria Different-Phenotype (%) [10]: 41%
- Population Mitotic Cells (%) [10]: 45%
- Population Normal (%) [10]: 95%
- Population Pyknosed Nuclei (%) [10]: 14%
- Population Tubulin-Different-Phenotype (%) [10]: 16%
- Total Cell Count [10]: 73
- Population Apoptotic (%) [11]: 83%
- Population Fragmented Nuclei (%) [11]: 30%
- Population Healthy Nuclei (%) [11]: 3%
- Population Hoechst High Intensity Objects (%) [11]: 20%
- Population Membrane Permeable-Phenotype (%) [11]: 75%
- Population Mitochondria Different-Phenotype (%) [11]: 75%
- Population Mitotic Cells (%) [11]: 16%
- Population Normal (%) [11]: 79%
- Population Pyknosed Nuclei (%) [11]: 65%
- Population Tubulin-Different-Phenotype (%) [11]: 75%
- Total Cell Count [11]: 270
- Population Apoptotic (%) [12]: 96%
- Population Fragmented Nuclei (%) [12]: 33%
- Population Healthy Nuclei (%) [12]: 12%
- Population Hoechst High Intensity Objects (%) [12]: 17%
- Population Membrane Permeable-Phenotype (%) [12]: 100%
- Population Mitochondria Different-Phenotype (%) [12]: 100%
- Population Mitotic Cells (%) [12]: 3%
- Population Normal (%) [12]: 82%
- Population Pyknosed Nuclei (%) [12]: 54%
- Population Tubulin-Different-Phenotype (%) [12]: 100%
- Total Cell Count [12]: 80
